# Screens as filed in PubChem BioAssay.
# HCT116 bCat-KO: primary screen for growth suppressors in beta-catenin knockout HCT116 cells (colon tumor, human); 140,000 compounds, 1.5% hits; viability, % at 10 µM; HCT116 beta-catenin knockout viability, CellTiter-Glo, 60 h; active compounds read low; AID 818, 2007;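 active means viability at or under a set limit, the compound median less 4 SD, cut at about 6% in these data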;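 further: 0% = Hyamine 1622 control at 20 µM and 100% = untreated cell control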
# H69AR inhibit: proliferation blockers of H69AR lung cancer cells, primary screen, cell-based, human, 86K library | H69AR lung tumor viability, ATP luminescence, 72 h; active compounds read low | viability, % at 10 µM | 85,000 compounds, 6% hits;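 active means viability at or below 40%; inactive means viability above 40%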;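 further: multidrug resistant small cell line overexpressing MRP-1 efflux transporter; 100% = mean luminescence of untreated control wells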
# PTEN del growth: growth suppression of PTEN-null HCT116, primary screen, cell-based, CellTiter-Glo. 140,000 compounds, 1.2% hits. HCT116 PTEN-null viability, 60 h; active compounds read low. viability, % at 10 µM;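 active means viability at or below a set limit, 4 SD under the median of all tested compounds, cut at about 3.7% in these data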;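 further: PTEN knockout HCT116 line with beta catenin targeted HCT116 as companion control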
# HUVEC prolif 384: inhibitors of HUVEC proliferation, primary screen, cell-based, 384-well. CellTiter-Glo luminescence, 72 h; active compounds read low. 86,000 compounds, 1.1% hits. AID 648, 2007. viability, % at 10 µM (by protocol);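 active means viability at or below 30%; inactive means viability above 30%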;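 further: 100% = median luminescence of DMSO-only cell control wells on each plate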
# Fibroblast inh: antiproliferative effect on LL 47 fibroblasts – human, LL 47 cells, CellTiter-Glo luminescence, primary screen; viability, % at 10 µM; LL 47 human lung fibroblast viability, ATP luminescence; active compounds read low; 85,000 compounds, 1.1% hits;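 active means viability at or below 50% in the single dose screen; inactive means viability above 50%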;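 further: compound exposure lasted 72 h before the ATP readout; 100% = median luminescence of untreated cell-only wells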
#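 Signal: luminescent ATP detection, CellTiter-Glo; assay system: LL 47 human lung fibroblasts; input: 1,150 cells/well; incubation: overnight cell rest, 72 h compound treatment at 37 °C; measure: % viability versus median cells-only luminescence; medium: IMEM growth medium with 15% fetal bovine serum; dosing: compound addition at 0.1% DMSO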
# An asterisk follows results filed as active; x = no result given. This excerpt belongs to a sample that is enriched for hits.
SMILES,HCT116 bCat-KO,H69AR inhibit,PTEN del growth,HUVEC prolif 384,Fibroblast inh
CCOC(=O)c1c(C)[nH]c(C(=O)Cn2nnc(-c3ccccc3)n2)c1C,92,61,102,81,80
O=C(N/N=C/C=C\c1ccccc1[N+](=O)[O-])c1cc(-c2ccc3ccccc3c2)n[nH]1,4.7*,x,5,x,x
COc1ccc(-n2nc(C(=O)Nc3ccc4c(c3)OCO4)c3ccccc3c2=O)c(OC)c1,11,7.0*,20,72,94
CCCC1(CCC)NC(=O)N(CC(=O)Nc2ccccc2OC)C1=O,102,123,98,96,15*
CC(=O)Nc1ccc2c(c1)C(=O)c1ccccc1C2=O,79,x,70,x,x
CCOc1ccc2c(c1)-c1c(ssc1=S)C(C)(C)N2,94,x,84,x,x
Cc1cnc(C(=O)Nc2cccc3cccnc23)cn1,17,3.6*,10,5.1*,43*
C=C(C)COc1ccc(-c2[nH]ncc2-c2ccccc2OC)c(O)c1,53,6.0*,44,32,64
Brc1ccc(CSc2nnc(-c3ccccn3)n2Cc2ccco2)cc1,11,21*,10,52,49*
COc1cccc(-n2nnc3c(=O)n(CC(=O)N4CCC(Cc5ccccc5)CC4)cnc32)c1,66,30*,68,75,94
O=C(Nc1ccc(O)c(-c2nc3ccccc3s2)c1)c1cc(=O)c2ccccc2o1,31,x,22,x,x
CN1CCN(CCCC(=O)c2ccc(C3CCCC3)cc2)CC1,50,x,63,x,x
Cc1cccc(NC(=S)N/N=C/c2ccc([N+](=O)[O-])s2)c1,1.0*,x,0.8*,x,x
COc1ccc(C2=Nn3c(nnc3-c3ccncc3)SC2)cc1OC,37,x,25,x,x
COC(=O)C1=C(C(=O)OC)C(c2ccccc2O)c2sc(=O)[nH]c2S1 (configuration not stated),91,x,88,x,x
CC(=O)/C(CN1CCCCC1)=N\O,117,102,95,93,98
CCNc1nc(NCC)n2c(SC(C(=O)Nc3cc(C)ccc3OC)c3ccccc3)nnc2n1 (configuration not stated),65,x,63,x,x
COc1cc(NC(=S)NC(=O)c2ccccc2F)ccc1NC(=O)c1ccco1,83,x,95,x,x
CN1c2ccccc2C(C)(C)C12CC(c1ccc(Cl)c(S(=O)(=O)N3CCCC3)c1)=NO2 (configuration not stated),73,x,82,x,x
CN(C)S(=O)(=O)c1ccc(S(=O)(=O)N(Cc2ccco2)Cc2ccccc2Cl)cc1,76,40*,80,94,80
Cc1oc(C)c2c(=O)ccc3c(c12)OC(N)=C(C#N)C3c1ccccc1 (configuration not stated),83,91,92,63,89
COc1ccc(C2C(C#N)=C(N)N(c3cccnc3)C3=C2C(=O)CC(C)(C)C3)cc1OC (configuration not stated),84,x,87,x,x
COc1cc(CNC(C)(C)CO)cc(Br)c1OCc1ccc(Cl)cc1Cl,1.3*,x,1.6*,x,x
FC(F)(F)c1cccc(Sc2nc(-c3ccccc3)nnc2C(F)(F)F)c1,5.3*,x,11,x,x
COc1ccc(-c2n[nH]c(C)c2-c2cc(OC)ccc2O)cc1,113,99,99,95,99
SMILES,HCT116 bCat-KO,H69AR inhibit,PTEN del growth,HUVEC prolif 384,Fibroblast inh
COc1ccc(CNC(=O)C(C#N)c2nc3ccccc3nc2N2CCN(C)CC2)cc1 (configuration not stated),36,34*,45,4.2*,93
COc1ccc(C(=O)/C=C/c2ccc(OC)c(O)c2)c(F)c1,5.6*,x,6,x,x
CCOC(=O)c1c(-c2ccc(C)o2)csc1NC(=O)CSc1nncs1,100,31*,92,89,97
Cc1ccc(C)c(NC2=C(Cl)C(=O)OC2OC(=O)c2ccco2)c1 (configuration not stated),76,9.4*,72,79,91
Cc1noc2ncnc(Sc3ccccc3Cl)c12,7,2.0*,8,18*,68
COc1cc(C(=O)Nc2cccc(-c3nc4cc(C)ccc4o3)c2C)cc(OC)c1OC,89,73,112,84,82
COc1ccc(C2NC(=O)NC3=C2CCc2ccccc23)cc1 (configuration not stated),37,24*,25,80,84
COc1ccc(/C=C/c2nc3ccccc3n2Cc2ccccc2OC)cc1,1.9*,x,2.8*,x,x
O=C1c2ccccc2C(=O)C1c1nccc2ccccc12,5.0*,x,8,x,x
O=C1CC(c2cccc(Cl)c2)Cc2nc(N3CCN(c4ccccc4)CC3)ncc21 (configuration not stated),79,97,77,85,92
Cc1ccc(CNc2oc(-c3ccco3)nc2S(=O)(=O)c2ccccc2)cc1,91,97,84,99,95
CCOC(=O)C1=C(N)n2c(s/c(=C\c3cccnc3)c2=O)=C(C(=O)OCC)C1c1cccnc1 (configuration not stated),x,54,x,92,96
N#Cc1c(N)oc(-c2ccco2)c1-c1ccco1,5.9*,83,12,93,100
COc1cc(NC(=O)c2cccs2)c(C(=O)OCC(=O)NCc2ccccc2)cc1OC,104,6.7*,107,19*,88
COc1ccccc1/C=C/C1(C(=O)NC2CCCC2)CC(=O)N1c1ccc(F)cc1 (configuration not stated),17,0.5*,15,35,1.9*
Cc1cc2nc(C3CCN(Cc4nnnn4Cc4cccs4)CC3)[nH]c2cc1C,25,15*,18,64,62
COc1ccc(C=C(C(C)=O)C(C)=O)cc1OC,111,22*,92,89,103
CCCCCc1c(C)nc(Nc2nc(C)c3cc(OC)ccc3n2)[nH]c1=O,57,70,64,78,96
COc1ccc(N(C(=O)Cc2cccs2)C(C(=O)NC2CCCCC2)c2cccn2C)cc1 (configuration not stated),90,78,83,78,86
CC1(c2ccccc2)CC(C)(C)N2C(=O)/C(=C3\SC(=S)NC3=O)c3cccc1c32 (configuration not stated),77,x,68,x,x
O=S(=O)(CCN(CCS(=O)(=O)C(F)(F)F)CC1CCCO1)C(F)(F)F (configuration not stated),1.6*,98,1.5*,93,44*
O=C(Nc1cccc(S(=O)(=O)N2CCCCC2)c1)c1ccc2ccccc2n1,67,x,69,x,x
Cc1ccc2nc(SCC(=O)Nc3cccc([N+](=O)[O-])c3)[nH]c2c1,84,x,73,x,x
Cc1cccc2cc(CN(Cc3ccco3)C(c3nnnn3CCc3ccccc3)C(C)C)c(=O)[nH]c12 (configuration not stated),38,66,36,86,x
O=C(/C=C/c1cccc(OCc2ccccc2)c1)c1cccnc1,2.7*,x,0.7*,x,x
CCN(CC)S(=O)(=O)c1ccc2oc(C(=O)NCc3ccc(F)cc3)c(C)c2c1,61,33*,62,65,90
Cc1ccc(NC(=O)c2cc(-n3cnnc3)ccc2Cl)cc1,87,97,85,95,100
Cc1cc(NC(=O)CSc2nc(-c3ccco3)cc(C(F)(F)F)n2)n(-c2ccccc2)n1,26,x,26,x,x
